Data from ChEMBL document CHEMBL4190262, “Tuning of β-glucosidase and α-galactosidase inhibition by generation and in situ screening of a library of pyrrolidine-triazole hybrid molecules” (Eur J Med Chem, 2017).
pIC50: −log10 of the molar value.

How the values were obtained:
[1] = Selectivity ratio of IC50 for human lysosomal alpha-galactosidase A to IC50 for coffee beans alpha-galactosidase
[2] = target: Alpha-galactosidase (Coffea arabica) (UniProt Q42656); assay: Inhibition of coffee beans alpha-galactosidase at 50 uM using p-nitrophenyl glycopyranoside preincubated for 5 mins followed by substrate addition measured after 20 mins by visible absorption spectroscopic method relative to control
Outline: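 Crude triazoles from in situ CuAAC (ascorbate/CuSO4, 24 h rt, water-diluted) were screened at 50 μM per well, assuming full conversion. Enzyme was coffee bean α-galactosidase at pH 6, 37 °C, with p-nitrophenyl glycoside substrate and 405 nm read-out. Blanks of CuSO4, ascorbate and each alkyne were run.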

Alpha-galactosidase = Alpha-galactosidase (Coffea arabica, UniProt Q42656); assay: Inhibition of coffee beans alpha-galactosidase using p-nitrophenyl glycopyranoside preincubated for 5 mins followed by substrate addition measured after 20 mins by visible absorption spectroscopic method
Outline: (§1)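 IC50 determined only for compounds giving ≥80% inhibition at 1 mM, read from plots of % inhibition versus inhibitor concentration. p-Nitrophenyl glycopyranoside substrate (10 mM solution) at the enzyme's optimal pH, with 0.01–0.5 units/mL enzyme. 5 min rt preincubation with enzyme, then 20 min at 37 °C. Borate stop (pH 9.8), absorbance at 405 nm. Duplicates averaged.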

Beta-galactosidase = target: T1, Beta-galactosidase (Bos taurus, UniProt Q58D55); assay: Inhibition of bovine liver beta-galactosidase using p-nitrophenyl glycopyranoside preincubated for 5 mins followed by substrate addition measured after 20 mins by visible absorption spectroscopic method; outline: as §1
T1 sequence (Q58D55 whole entry): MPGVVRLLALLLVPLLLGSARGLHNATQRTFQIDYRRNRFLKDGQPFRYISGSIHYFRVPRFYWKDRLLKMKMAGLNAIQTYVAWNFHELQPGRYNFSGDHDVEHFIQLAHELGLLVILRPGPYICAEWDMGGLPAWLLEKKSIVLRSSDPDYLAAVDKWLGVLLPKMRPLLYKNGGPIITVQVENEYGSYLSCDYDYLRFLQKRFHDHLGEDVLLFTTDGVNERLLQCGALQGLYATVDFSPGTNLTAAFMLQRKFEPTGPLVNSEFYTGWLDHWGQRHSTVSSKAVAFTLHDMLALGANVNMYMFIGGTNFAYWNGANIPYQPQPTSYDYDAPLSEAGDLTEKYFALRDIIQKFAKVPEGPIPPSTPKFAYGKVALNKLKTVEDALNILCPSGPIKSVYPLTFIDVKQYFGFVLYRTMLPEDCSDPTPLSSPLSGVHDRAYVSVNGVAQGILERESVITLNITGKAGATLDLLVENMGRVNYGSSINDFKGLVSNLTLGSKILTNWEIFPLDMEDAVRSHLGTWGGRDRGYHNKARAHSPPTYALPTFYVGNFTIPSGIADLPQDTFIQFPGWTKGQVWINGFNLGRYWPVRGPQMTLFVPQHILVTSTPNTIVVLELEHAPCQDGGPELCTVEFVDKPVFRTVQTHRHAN

Alpha-galactosidase A = target: T2, Alpha-galactosidase A (Homo sapiens, UniProt P06280); assay: Inhibition of human lysosomal alpha-galactosidase A using 4-methylumbelliferyl-alpha-D-galactopyranoside as substrate preincubated for 45 mins followed by substrate addition measured after 30 mins by fluorescence spectroscopic method
T2 sequence (P06280 whole entry): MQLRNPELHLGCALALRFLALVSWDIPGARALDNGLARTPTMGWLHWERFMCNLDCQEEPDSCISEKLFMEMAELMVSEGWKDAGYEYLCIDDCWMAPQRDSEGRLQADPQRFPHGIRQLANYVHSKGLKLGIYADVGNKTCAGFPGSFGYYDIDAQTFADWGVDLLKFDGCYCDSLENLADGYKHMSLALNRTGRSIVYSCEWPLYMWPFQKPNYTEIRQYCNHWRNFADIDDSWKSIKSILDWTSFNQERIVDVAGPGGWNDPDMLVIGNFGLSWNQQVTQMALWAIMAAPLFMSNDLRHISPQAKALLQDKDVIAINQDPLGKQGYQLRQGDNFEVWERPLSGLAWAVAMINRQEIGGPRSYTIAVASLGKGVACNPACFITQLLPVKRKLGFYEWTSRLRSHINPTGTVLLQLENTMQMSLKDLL
Outline: (§2)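 Enzyme in 100 mM McIlvaine buffer pH 5.2 with 0.25% sodium taurocholate and 0.1% Triton X-100, with inhibitor. Preincubated at 0 °C for 45 min, then started with 3 mM 4-methylumbelliferyl glycoside substrate solution and incubated 30 min at 37 °C. Stopped with 400 mM glycine-NaOH pH 10.6. 4-Methylumbelliferone fluorescence read at ex 362/em 450 nm.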

[3] = target: T3, Lysosomal acid glucosylceramidase (Homo sapiens, UniProt P04062); assay: Inhibition of human lysosomal beta-glucocerebrosidase using 4-methylumbelliferyl-beta-D-glucopyranoside as substrate preincubated for 45 mins followed by substrate addition measured after 30 mins by fluorescence spectroscopic method; outline: as §2
T3 sequence (P04062 whole entry): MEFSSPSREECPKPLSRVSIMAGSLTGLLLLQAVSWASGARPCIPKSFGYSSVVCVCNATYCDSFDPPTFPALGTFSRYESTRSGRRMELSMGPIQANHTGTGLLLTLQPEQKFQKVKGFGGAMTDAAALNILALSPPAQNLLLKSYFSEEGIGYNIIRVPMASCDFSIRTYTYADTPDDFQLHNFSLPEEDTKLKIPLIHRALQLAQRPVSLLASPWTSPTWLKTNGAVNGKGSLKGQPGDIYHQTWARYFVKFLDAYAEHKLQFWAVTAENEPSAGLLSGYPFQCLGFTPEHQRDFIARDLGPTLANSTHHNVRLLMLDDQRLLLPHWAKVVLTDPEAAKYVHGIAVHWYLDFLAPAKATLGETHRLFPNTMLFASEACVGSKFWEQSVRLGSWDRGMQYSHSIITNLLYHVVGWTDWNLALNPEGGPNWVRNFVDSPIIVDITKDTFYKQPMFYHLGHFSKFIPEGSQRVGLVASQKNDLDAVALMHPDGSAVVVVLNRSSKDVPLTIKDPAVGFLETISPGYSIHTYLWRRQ

[4] = Inhibition of bovine liver beta-glucosidase using p-nitrophenyl glycopyranoside preincubated for 5 mins followed by substrate addition measured after 20 mins by visible absorption spectroscopic method; parameters: species or system Bos taurus; outline: as §1
Prunus dulcis [5] = assay: Inhibition of almond beta-glucosidase at 1 mM using p-nitrophenyl glycopyranoside preincubated for 5 mins followed by substrate addition measured after 20 mins by visible absorption spectroscopic method relative to control
Outline: (§3)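 Test compound at 1 mM in well. Mix: 0.01–0.5 units/mL enzyme plus 10 mM p-nitrophenyl glycopyranoside (aqueous solution), buffered to the enzyme's optimal pH. Enzyme and inhibitor preincubated 5 min at rt. Substrate then added and incubated 20 min at 37 °C. Stopped with sodium borate (pH 9.8). p-Nitrophenolate read at 405 nm. Duplicates averaged.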

Prunus dulcis [6] = assay: Inhibition of almond beta-glucosidase at 10 uM using p-nitrophenyl glycopyranoside preincubated for 5 mins followed by substrate addition measured after 20 mins by visible absorption spectroscopic method relative to control
Outline: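 Crude click-reaction products screened in situ. Azide (final 15 mM) was reacted with each alkyne using sodium ascorbate/CuSO4 in tBuOH–H2O for 24 h at rt, then diluted with water. Tested at 10 μM per well, assuming quantitative conversion, against almond β-glucosidase at pH 5, 37 °C. p-Nitrophenyl glycoside read-out at 405 nm.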

[7] = target: T4, Alpha-galactosidase A (Homo sapiens) (UniProt P06280); assay: Inhibition of human lysosomal alpha-galactosidase A at 1 mM using 4-methylumbelliferyl-alpha-D-galactopyranoside as substrate preincubated for 45 mins followed by substrate addition measured after 30 mins by fluorescence spectroscopic method relative to control; outline: as §2
T4 sequence (whole entry): T2 sequence (P06280 whole entry)

Bos taurus = species: Bos taurus; assay: Inhibition of bovine liver beta-glucosidase at 1 mM using p-nitrophenyl glycopyranoside preincubated for 5 mins followed by substrate addition measured after 20 mins by visible absorption spectroscopic method relative to control; outline: as §3
[8] = Inhibition of almond beta-glucosidase using p-nitrophenyl glycopyranoside preincubated for 5 mins followed by substrate addition measured after 20 mins by visible absorption spectroscopic method; parameters: species or system Prunus dulcis; outline: as §1
[9] = target: Alpha-galactosidase (Coffea arabica) (UniProt Q42656); assay: Inhibition of coffee beans alpha-galactosidase at 1 mM using p-nitrophenyl glycopyranoside preincubated for 5 mins followed by substrate addition measured after 20 mins by visible absorption spectroscopic method relative to control; outline: as §3

Sequence of Alpha-galactosidase (Coffea arabica) (Q42656 16-378 limits assumed): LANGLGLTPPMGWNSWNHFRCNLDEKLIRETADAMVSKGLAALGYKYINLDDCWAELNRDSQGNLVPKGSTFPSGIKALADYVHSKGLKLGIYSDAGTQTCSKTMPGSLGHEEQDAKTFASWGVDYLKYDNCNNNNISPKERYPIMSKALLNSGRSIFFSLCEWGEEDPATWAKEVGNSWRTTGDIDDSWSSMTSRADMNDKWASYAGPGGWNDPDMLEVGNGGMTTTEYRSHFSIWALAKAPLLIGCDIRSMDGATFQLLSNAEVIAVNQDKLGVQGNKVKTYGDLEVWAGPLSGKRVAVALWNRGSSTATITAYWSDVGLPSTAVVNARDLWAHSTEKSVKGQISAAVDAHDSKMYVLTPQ
Sequence of Alpha-galactosidase (Q42656 whole entry): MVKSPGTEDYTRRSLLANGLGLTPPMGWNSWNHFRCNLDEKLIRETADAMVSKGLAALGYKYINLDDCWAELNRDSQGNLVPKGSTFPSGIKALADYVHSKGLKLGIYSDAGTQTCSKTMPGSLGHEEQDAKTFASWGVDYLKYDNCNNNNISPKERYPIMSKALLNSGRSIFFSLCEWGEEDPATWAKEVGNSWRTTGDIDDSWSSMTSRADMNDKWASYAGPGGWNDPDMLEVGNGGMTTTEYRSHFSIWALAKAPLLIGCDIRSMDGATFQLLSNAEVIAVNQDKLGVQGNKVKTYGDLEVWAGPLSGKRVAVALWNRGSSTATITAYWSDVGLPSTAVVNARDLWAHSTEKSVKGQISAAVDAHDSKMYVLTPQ

Row | Ratio IC50 [1] | inhibition [2] | pIC50 (Alpha-galactosidase) | pIC50 (Beta-galactosidase) | pIC50 (Alpha-galactosidase A) | pIC50 [3] | pIC50 [4] | inhibition (Prunus dulcis [5]) | inhibition (Prunus dulcis [6]) | inhibition [7] | inhibition (Bos taurus) | pIC50 [8] | inhibition [9] | SMILES
1 | 10 | 67% | 4.89 | 3.47 | 3.73 | 4.51 | 3.05 | < 50% |  |  |  |  |  | COc1ccc(-c2cn(C[C@H]3NC[C@@H](O)[C@H]3O)nn2)cc1
2 | 10 | 66% | 4.85 | 3.57 | 3.80 | 3.73 | 3.05 | < 50% |  |  |  |  |  | OCc1ccc(-c2cn(C[C@H]3NC[C@@H](O)[C@H]3O)nn2)cc1
3 |  |  |  | 3.82 |  | 4.72 |  |  | 65% | < 50% | < 50% | 5.15 | < 50% | C[Si](C)(C)Cc1cn(C[C@@H]2NC[C@@H](O)[C@H]2O)nn1
